The results in this text go back to ChEMBL document CHEMBL1126974, “The effect of NMeTyr5 substitution in luteinizing hormone-releasing hormone antagonists” (J Med Chem, 1993).

The structures appear in SMILES notation. In brackets after ≈: the same amount, converted by molar mass. Non-standard residues stand in square brackets, D forms with d. Residues, ends and D or L forms follow the SMILES beside them. *: point of attachment. dNva(5-oxo-5-(4-MeOPh)) = COc1ccc(C(=O)CC[C@@H](N)C(=O)O)cc1; dPhe(4-Cl) = N[C@H](Cc1ccc(Cl)cc1)C(=O)O; d2Nal = N[C@H](Cc1ccc2ccccc2c1)C(=O)O; Lys(iPr) = CC(C)NCCCC[C@H](N)C(=O)O; NMeY = CN[C@@H](Cc1ccc(O)cc1)C(=O)O; dBta = N[C@H](Cc1csc2ccccc12)C(=O)O; dCit = NC(=O)NCCC[C@@H](N)C(=O)O; d3Pal = N[C@H](Cc1cccnc1)C(=O)O; Nicotinoyl = O=C(c1cccnc1)*

In general, solubility refers to the concentration that dissolves in the medium under given conditions. As a reminder, the Ki is a measure of affinity in units of concentration, obtained from inhibition or displacement. Higher therefore signals a looser hold on the target.

For series [1], the species on record is Rattus norvegicus. Briefly: The negative logarithm of the concentration of the antagonist that requires 2-fold higher concentration of the agonist to release LH from cultured rat pituitary cells. The following applies: Pituitary gland cell, read-out: pA2 (converted). It counts as functional, cell-based. In a few lines:
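Cultured rat pituitary cells stimulated with LHRH agonist in presence of antagonist dissolved in 10 mmol Tris buffer pH 7.4; LH release measured. pA2 taken as negative log of antagonist concentration requiring 2-fold higher agonist concentration for LH release.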

Series [2] in a line: Solubility was determined in 5% dextrose, pH 4.5. It is filed as physicochemical. A digest of the protocol: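 Solubility measured in 5% dextrose at pH 4.5, reported in mg/mL; some peptides measured as TFA salts, others as acetate salts.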
Series [3] deals with T1, Gonadotropin-releasing hormone receptor (Rattus norvegicus, UniProt P30969).
T1 sequence (P30969 whole entry): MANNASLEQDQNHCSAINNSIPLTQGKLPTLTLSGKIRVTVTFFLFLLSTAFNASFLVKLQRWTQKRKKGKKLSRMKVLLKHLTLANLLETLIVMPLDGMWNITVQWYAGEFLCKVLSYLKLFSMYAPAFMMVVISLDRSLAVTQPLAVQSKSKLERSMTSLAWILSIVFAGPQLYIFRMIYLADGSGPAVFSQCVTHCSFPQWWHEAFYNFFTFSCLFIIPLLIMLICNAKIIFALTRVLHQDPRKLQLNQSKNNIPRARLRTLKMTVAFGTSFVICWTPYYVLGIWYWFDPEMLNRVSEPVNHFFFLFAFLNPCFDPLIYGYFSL
Briefly: The negative logarithm of the concentration of antagonist that inhibits 50% of the binding of 125 I-labeled leuprolide to the rat pituitary LHRH receptor. In a few lines: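 Competition binding to rat pituitary LHRH receptor with 125I-labeled leuprolide as radioligand; compounds dissolved in 10 mmol Tris buffer pH 7.4. Concentration inhibiting 50% of tracer binding determined and expressed as its negative logarithm (pKi). TFA salts unless indicated.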

Series [4] is filed under the species Rattus norvegicus. Briefly: Effective dose of the antagonist that gives 50% of the maximal release of histamine from rat peritoneal mast cells. It counts as functional. The following applies: read-out: ED50 (the source's name). A digest of the protocol: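 Mast cells from rat peritoneum; compounds dissolved in 5.6 mM glucose, 0.1% BSA in Dulbecco phosphate-buffered saline pH 7.4. Released histamine quantified by RIA kit; value is dose giving 50% of maximal histamine release, in µg/mL. Tested as TFA salts unless indicated.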

Turning to `CC(=O)N[C@H](Cc1ccc(Cl)cc1)C(=O)N[C@H](Cc1ccc(Cl)cc1)C(=O)N[C@H](Cc1csc2ccccc12)C(=O)N[C@@H](CO)C(=O)N[C@@H](Cc1ccc(O)cc1)C(=O)N[C@H](CCCCN)C(=O)N[C@@H](CC(C)C)C(=O)N[C@@H](CCCN=C(N)N)C(=O)N1CCC[C@H]1C(=O)N[C@H](C)C(N)=O` [listing 1 of 2 here], the Kb in the series listed under Rattus norvegicus [1] was 6.46 pM. Further, the solubility in series [2] is < 100 µg/mL. In addition, the affinity in series [3], expressed as Ki, was 33.1 pM.

As for `CC(=O)N[C@H](Cc1ccc(Cl)cc1)C(=O)N[C@H](Cc1ccc(Cl)cc1)C(=O)N[C@H](Cc1csc2ccccc12)C(=O)N[C@@H](CO)C(=O)N[C@@H](Cc1ccc(O)cc1)C(=O)N[C@H](CCCCN)C(=O)N[C@@H](CC(C)C)C(=O)N[C@@H](CCCN=C(N)N)C(=O)N1CCC[C@H]1C(=O)N[C@H](C)C(N)=O` [listing 2 of 2 here], in the series listed under Rattus norvegicus [4], the EC50 was 0.62 µg/mL (≈ 0.43 µM).

For the compound `CC(=O)N[C@H](Cc1ccc2ccccc2c1)C(=O)N[C@H](Cc1ccc(Cl)cc1)C(=O)N[C@H](Cc1cccnc1)C(=O)N[C@@H](CO)C(=O)N(C)[C@@H](Cc1ccc(O)cc1)C(=O)N[C@H](CCCNC(N)=O)C(=O)N[C@@H](CC(C)C)C(=O)N[C@@H](CCCN=C(N)N)C(=O)N1CCC[C@H]1C(=O)N[C@H](C)C(N)=O` [listing 1 of 2 here], in the series listed under Rattus norvegicus [1], the Kb is 15.8 pM. This compound also returned a solubility in series [2] of 12000 µg/mL (≈ 8300 µM). Also, the Ki in series [3] was 13.5 pM.

As to `CC(=O)N[C@H](Cc1ccc2ccccc2c1)C(=O)N[C@H](Cc1ccc(Cl)cc1)C(=O)N[C@H](Cc1cccnc1)C(=O)N[C@@H](CO)C(=O)N(C)[C@@H](Cc1ccc(O)cc1)C(=O)N[C@H](CCCNC(N)=O)C(=O)N[C@@H](CC(C)C)C(=O)N[C@@H](CCCN=C(N)N)C(=O)N1CCC[C@H]1C(=O)N[C@H](C)C(N)=O` [listing 2 of 2 here], in the series listed under Rattus norvegicus [4], the EC50 came out at 1.65 µg/mL (≈ 1.14 µM).

As to `CC(=O)N[C@H](Cc1ccc2ccccc2c1)C(=O)N[C@H](Cc1ccc(Cl)cc1)C(=O)N[C@H](Cc1cccnc1)C(=O)N[C@@H](CO)C(=O)N[C@@H](CCCCNC(=O)c1cccnc1)C(=O)N[C@H](CCCCNC(=O)c1cccnc1)C(=O)N[C@@H](CC(C)C)C(=O)N[C@@H](CCCCNC(C)C)C(=O)N1CCC[C@H]1C(=O)N[C@H](C)C(N)=O` (Ac-[d2Nal][dPhe(4-Cl)][d3Pal]SK(Nicotinoyl)[dK](Nicotinoyl)L[Lys(iPr)]P[dA]-NH2) [listing 1 of 2 here], the Kb in the series listed under Rattus norvegicus [1] was 23.4 pM. Moreover, in series [2], the solubility is 1100 µg/mL (≈ 691 µM). Also, the Ki in series [3] was 61.7 pM.

Consider `CC(=O)N[C@H](Cc1ccc2ccccc2c1)C(=O)N[C@H](Cc1ccc(Cl)cc1)C(=O)N[C@H](Cc1cccnc1)C(=O)N[C@@H](CO)C(=O)N[C@@H](CCCCNC(=O)c1cccnc1)C(=O)N[C@H](CCCCNC(=O)c1cccnc1)C(=O)N[C@@H](CC(C)C)C(=O)N[C@@H](CCCCNC(C)C)C(=O)N1CCC[C@H]1C(=O)N[C@H](C)C(N)=O` (Ac-[d2Nal][dPhe(4-Cl)][d3Pal]SK(Nicotinoyl)[dK](Nicotinoyl)L[Lys(iPr)]P[dA]-NH2) [listing 2 of 2 here], for which the EC50 in the series filed under Rattus norvegicus [4] came to 261 µg/mL (≈ 164 µM).

Regarding `COc1ccc(C(=O)CC[C@@H](NC(=O)[C@H](CCCN=C(N)N)NC(=O)[C@H](CO)NC(=O)[C@@H](Cc2cccnc2)NC(=O)[C@@H](Cc2ccc(Cl)cc2)NC(=O)[C@@H](Cc2ccc3ccccc3c2)NC(C)=O)C(=O)N[C@@H](CC(C)C)C(=O)N[C@@H](CCCN=C(N)N)C(=O)N2CCC[C@H]2C(=O)N[C@H](C)C(N)=O)cc1` (Ac-[d2Nal][dPhe(4-Cl)][d3Pal]SR[dNva(5-oxo-5-(4-MeOPh))]LRP[dA]-NH2) [listing 1 of 2 here], the Kb in the series listed under Rattus norvegicus [1] was 8.71 pM. Moreover, the Ki in series [3] was 52.5 pM.

With `COc1ccc(C(=O)CC[C@@H](NC(=O)[C@H](CCCN=C(N)N)NC(=O)[C@H](CO)NC(=O)[C@@H](Cc2cccnc2)NC(=O)[C@@H](Cc2ccc(Cl)cc2)NC(=O)[C@@H](Cc2ccc3ccccc3c2)NC(C)=O)C(=O)N[C@@H](CC(C)C)C(=O)N[C@@H](CCCN=C(N)N)C(=O)N2CCC[C@H]2C(=O)N[C@H](C)C(N)=O)cc1` (Ac-[d2Nal][dPhe(4-Cl)][d3Pal]SR[dNva(5-oxo-5-(4-MeOPh))]LRP[dA]-NH2) [listing 2 of 2 here], the EC50 in the series filed under Rattus norvegicus [4] turned out to be 1.11 µg/mL (≈ 0.747 µM).

`CC(=O)N[C@H](Cc1ccc2ccccc2c1)C(=O)N[C@H](Cc1ccc(Cl)cc1)C(=O)N[C@H](Cc1cccnc1)C(=O)N[C@@H](CO)C(=O)N[C@@H](Cc1ccc(O)cc1)C(=O)N[C@H](CCCNC(N)=O)C(=O)N[C@@H](CC(C)C)C(=O)N[C@@H](CCCN=C(N)N)C(=O)N1CCC[C@H]1C(=O)N[C@H](C)C(N)=O` (Ac-[d2Nal][dPhe(4-Cl)][d3Pal]SY[dCit]LRP[dA]-NH2) [listing 1 of 2 here]: the Kb in the series filed under Rattus norvegicus [1] was 35.5 pM.

For the compound `CC(=O)N[C@H](Cc1ccc2ccccc2c1)C(=O)N[C@H](Cc1ccc(Cl)cc1)C(=O)N[C@H](Cc1cccnc1)C(=O)N[C@@H](CO)C(=O)N[C@@H](Cc1ccc(O)cc1)C(=O)N[C@H](CCCNC(N)=O)C(=O)N[C@@H](CC(C)C)C(=O)N[C@@H](CCCNC(=N)N)C(=O)N1CCC[C@H]1C(=O)N[C@H](C)C(N)=O` (Ac-[d2Nal][dPhe(4-Cl)][d3Pal]SY[dCit]LRP[dA]-NH2), the solubility in series [2] was < 1000 µg/mL. Further, in series [3], the Ki is 117 pM.

In the case of `CC(=O)N[C@H](Cc1ccc2ccccc2c1)C(=O)N[C@H](Cc1ccc(Cl)cc1)C(=O)N[C@H](Cc1cccnc1)C(=O)N[C@@H](CO)C(=O)N[C@@H](Cc1ccc(O)cc1)C(=O)N[C@H](CCCNC(N)=O)C(=O)N[C@@H](CC(C)C)C(=O)N[C@@H](CCCN=C(N)N)C(=O)N1CCC[C@H]1C(=O)N[C@H](C)C(N)=O` (Ac-[d2Nal][dPhe(4-Cl)][d3Pal]SY[dCit]LRP[dA]-NH2) [listing 2 of 2 here], the EC50 in the series filed under Rattus norvegicus [4] was 1.11 µg/mL (≈ 0.776 µM).

For the compound `CC(=O)N[C@H](Cc1ccc2ccccc2c1)C(=O)N[C@H](Cc1ccc(Cl)cc1)C(=O)N[C@H](Cc1cccnc1)C(=O)N[C@@H](CO)C(=O)N(C)[C@@H](Cc1ccc(O)cc1)C(=O)N[C@H](CCCCNC(=O)c1cccnc1)C(=O)N[C@@H](CC(C)C)C(=O)N[C@@H](CCCCNC(C)C)C(=O)N1CCC[C@H]1C(=O)N[C@H](C)C(N)=O` (Ac-[d2Nal][dPhe(4-Cl)][d3Pal]S[NMeY][dK](Nicotinoyl)L[Lys(iPr)]P[dA]-NH2) [listing 1 of 2 here], the Kb in the series listed under Rattus norvegicus [1] is 5.89 pM. In addition, in series [2], the solubility is > 20000 µg/mL.

For `CC(=O)N[C@H](Cc1ccc2ccccc2c1)C(=O)N[C@H](Cc1ccc(Cl)cc1)C(=O)N[C@H](Cc1cccnc1)C(=O)N[C@@H](CO)C(=O)N(C)[C@@H](Cc1ccc(O)cc1)C(=O)N[C@H](CCCCNC(=O)c1cccnc1)C(=O)N[C@@H](CC(C)C)C(=O)N[C@@H](CCCCNC(C)C)C(=O)N1CCC[C@H]1C(=O)N[C@H](C)C(N)=O` (Ac-[d2Nal][dPhe(4-Cl)][d3Pal]S[NMeY][dK](Nicotinoyl)L[Lys(iPr)]P[dA]-NH2) [listing 2 of 2 here], in the series filed under Rattus norvegicus [4], the EC50 was found to be 10 µg/mL (≈ 6.51 µM).

In the case of `CC(=O)N[C@H](Cc1ccc(Cl)cc1)C(=O)N[C@H](Cc1ccc(Cl)cc1)C(=O)N[C@H](Cc1csc2ccccc12)C(=O)N[C@@H](CO)C(=O)N(C)[C@@H](Cc1ccc(O)cc1)C(=O)N[C@H](CCCCN)C(=O)N[C@@H](CC(C)C)C(=O)N[C@@H](CCCN=C(N)N)C(=O)N1CCC[C@H]1C(=O)N[C@H](C)C(N)=O` (Ac-[dPhe(4-Cl)][dPhe(4-Cl)][dBta]S[NMeY][dK]LRP[dA]-NH2) [listing 1 of 2 here], the Kb in the series listed under Rattus norvegicus [1] was 5.01 pM. Besides, the solubility in series [2] was > 25000 µg/mL. Besides, the affinity in series [3], expressed as Ki, was 23.4 pM.

Turning to `CC(=O)N[C@H](Cc1ccc(Cl)cc1)C(=O)N[C@H](Cc1ccc(Cl)cc1)C(=O)N[C@H](Cc1csc2ccccc12)C(=O)N[C@@H](CO)C(=O)N(C)[C@@H](Cc1ccc(O)cc1)C(=O)N[C@H](CCCCN)C(=O)N[C@@H](CC(C)C)C(=O)N[C@@H](CCCN=C(N)N)C(=O)N1CCC[C@H]1C(=O)N[C@H](C)C(N)=O` (Ac-[dPhe(4-Cl)][dPhe(4-Cl)][dBta]S[NMeY][dK]LRP[dA]-NH2) [listing 2 of 2 here], the EC50 in the series filed under Rattus norvegicus [4] is < 0.5 µg/mL.
